# Results from ChEMBL document CHEMBL1143707, “7-Arylpiperazinylalkyl and 7-tetrahydroisoquinolinylalkyl derivatives of 8-alkoxy-purine-2,6-dione and some of their purine-2,6,8-trione analogs as 5-HT(1A), 5-HT(2A), and 5-HT(7) serotonin receptor ligands” (Bioorg Med Chem, 2007).
# Tests used:
# [1] = test system: Mus musculus; assay: Antidepressant activity in Swiss Albino mouse assessed as immobility time during final 4 mins of 6 mins session at 20 mg/kg, ip administered 30 mins before the test in forced-swimming test; type: functional; details: route intraperitoneal
# In short: (§1)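 Male Albino Swiss mice (24-28 g), ip in 1% aqueous Tween 80 suspension (10 mL/kg), 30 min pretest; single glass cylinder (25 cm high, 10 cm diameter), 6 cm water at 23–25 °C for 6 min; immobility (floating, minimal head-keeping movements) timed over final 4 min; n = 9-10/group; mean ± SEM.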
# [2] = biological target: 5-hydroxytryptamine receptor 2A (Rattus norvegicus, UniProt P14842); assay: Displacement of [3H]ketanserin from rat brain 5HT2A receptor
# In short: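 Rat brain membranes; 0.6 nM [3H]-ketanserin; nonspecific binding with 1 μM methysergide; 8–10 competitor concentrations in triplicate, ≥3 experiments; GF/B filtration, scintillation counting; Ki via Cheng–Prusoff.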
# [3] = test system: Mus musculus; assay: Decrease in body temperature in Swiss Albino mouse at 5 mg/kg, ip administered 30 mins before the test measured after 60 mins relative to control; type: functional; details: route intraperitoneal
# In short: (§2)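 Male Albino Swiss mice (24-28 g) given compound ip in 1% aqueous Tween 80 (10 mL/kg); rectal temperature read at 30, 60, 90 and 120 min post-dose; Δt versus basal temperature taken at start (initial ~36.0 °C); n = 8/group; mean ± SEM.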
# [4] = test system: Mus musculus; assay: Decrease in body temperature in Swiss Albino mouse at 2.5 mg/kg, ip administered 30 mins before the test measured after 30 mins relative to control; type: functional; details: route intraperitoneal; in short: as §2
# [5] = test system: Mus musculus; assay: Effect on compound induced hypothermia in Swiss Albino mouse at 2.5 mg/kg, ip in presence of 0.1 mg/kg WAY 100635 after 60 mins relative to control; type: functional
# In short: (§3)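 Male Albino Swiss mice; WAY 100635 0.1 mg/kg sc (in distilled water) 15 min before ip compound (1% Tween 80); rectal temperature at 30 and 60 min after compound; Δt from basal; n = 8/group; mean ± SEM.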
# [6] = test system: Mus musculus; assay: Antidepressant activity in Swiss Albino mouse assessed as immobility time during final 4 mins of 6 mins session at 10 mg/kg, ip administered 30 mins before the test in forced-swimming test; type: functional; details: route intraperitoneal; in short: as §1
# [7] = test system: Mus musculus; assay: Locomotor activity in Swiss Albino mouse assessed as number of crossings in 30 mins at 20 mg/kg, ip administered 30 mins before the test; type: functional; details: route intraperitoneal
# In short: (§4)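 Male Albino Swiss mice dosed ip 30 min before test (compound in 1% Tween 80; imipramine in distilled water); individual cages with IR beam sensors, consecutive beam breaks scored as ambulatory counts during first 6 min and over a 30-min session; n = 10/group; mean ± SEM.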
# [8] = test system: Mus musculus; assay: Anxiolytic activity in Swiss Albino mouse assessed as number of punished crossings for 60 secs at 5 mg/kg, ip administered 30 mins before the test in four-plate test; type: functional; details: route intraperitoneal
# In short: (§5)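 Male Albino Swiss mice (24-28 g), ip in 1% Tween 80 (10 mL/kg) 30 min before test; box with four metal floor plates, 120 V for 0.5 s on each plate-to-plate crossing after 15 s free exploration, 3 s shock-free if running continues; punished crossings counted over 60 s; n = 9-10/group; mean ± SEM.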
# [9] = test system: Mus musculus; assay: Anxiolytic activity in Swiss Albino mouse assessed as number of punished crossings for 60 secs at 10 mg/kg, ip administered 30 mins before the test in four-plate test; type: functional; details: route intraperitoneal; in short: as §5
# [10] = test system: Mus musculus; assay: Decrease in body temperature in Swiss Albino mouse at 5 mg/kg, ip administered 30 mins before the test measured after 120 mins relative to control; type: functional; details: route intraperitoneal; in short: as §2
# [11] = test system: Mus musculus; assay: Antidepressant activity in Swiss Albino mouse assessed as immobility time during final 4 mins of 6 mins session at 2.5 mg/kg, ip administered 30 mins before the test in forced-swimming test; type: functional; details: route intraperitoneal; in short: as §1
# [12] = test system: Mus musculus; assay: Decrease in body temperature in Swiss Albino mouse at 5 mg/kg, ip administered 30 mins before the test measured after 90 mins relative to control; type: functional; details: route intraperitoneal; in short: as §2
# [13] = biological target: T1, 5-hydroxytryptamine receptor 1A (Rattus norvegicus, UniProt P19327); assay: Displacement of [3H]8-OH-DPAT from rat brain 5HT1A receptor
# T1 sequence (P19327 whole entry): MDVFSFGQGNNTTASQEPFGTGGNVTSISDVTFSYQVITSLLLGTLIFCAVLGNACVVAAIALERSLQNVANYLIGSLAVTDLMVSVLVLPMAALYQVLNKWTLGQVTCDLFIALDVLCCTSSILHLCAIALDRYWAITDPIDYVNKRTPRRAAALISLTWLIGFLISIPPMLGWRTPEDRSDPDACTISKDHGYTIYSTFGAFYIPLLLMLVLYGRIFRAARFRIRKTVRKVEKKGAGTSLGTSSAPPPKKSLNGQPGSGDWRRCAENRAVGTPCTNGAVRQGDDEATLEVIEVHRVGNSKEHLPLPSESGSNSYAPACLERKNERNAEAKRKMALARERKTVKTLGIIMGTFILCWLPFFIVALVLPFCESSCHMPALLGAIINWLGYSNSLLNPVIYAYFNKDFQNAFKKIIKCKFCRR
# In short: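 Rat hippocampal membranes; 1 nM [3H]-8-OH-DPAT; nonspecific binding with 10 μM 5-HT; 8–10 competitor concentrations in triplicate, ≥3 experiments; GF/B filtration, ice-cold buffer washes, scintillation counting; Ki by nonlinear regression with Cheng–Prusoff.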
# [14] = test system: Mus musculus; assay: Decrease in body temperature in Swiss Albino mouse at 5 mg/kg, ip administered 30 mins before the test measured after 30 mins relative to control; type: functional; details: route intraperitoneal; in short: as §2
# [15] = test system: Mus musculus; assay: Antidepressant activity in Swiss Albino mouse assessed as immobility time during final 4 mins of 6 mins session at 5 mg/kg, ip administered 30 mins before the test in forced-swimming test; type: functional; details: route intraperitoneal; in short: as §1
# [16] = test system: Mus musculus; assay: Effect on compound induced hypothermia in Swiss Albino mouse at 2.5 mg/kg, ip in presence of 0.1 mg/kg WAY 100635 after 30 mins relative to control; type: functional; in short: as §3
# [17] = test system: Mus musculus; assay: Locomotor activity in Swiss Albino mouse assessed as number of crossings in 6 mins at 10 mg/kg, ip administered 30 mins before the test; type: functional; details: route intraperitoneal; in short: as §4
# [18] = test system: Mus musculus; assay: Locomotor activity in Swiss Albino mouse assessed as number of crossings in 30 mins at 10 mg/kg, ip administered 30 mins before the test; type: functional; details: route intraperitoneal; in short: as §4
# [19] = test system: Mus musculus; assay: Decrease in body temperature in Swiss Albino mouse at 2.5 mg/kg, ip administered 30 mins before the test measured after 120 mins relative to control; type: functional; details: route intraperitoneal; in short: as §2
# [20] = test system: Mus musculus; assay: Locomotor activity in Swiss Albino mouse assessed as number of crossings in 30 mins at 5 mg/kg, ip administered 30 mins before the test; type: functional; details: route intraperitoneal; in short: as §4
# [21] = test system: Mus musculus; assay: Anxiolytic activity in Swiss Albino mouse assessed as number of punished crossings for 60 secs at 2.5 mg/kg, ip administered 30 mins before the test in four-plate test; type: functional; details: route intraperitoneal; in short: as §5
# [22] = biological target: 5-hydroxytryptamine receptor 7 (Rattus norvegicus, UniProt P32305); assay: Displacement of [3H]5CT from 5HT7 receptor in Wistar rat hyphalamic membrane; type: cell membranes
# [23] = test system: Mus musculus; assay: Decrease in body temperature in Swiss Albino mouse at 2.5 mg/kg, ip administered 30 mins before the test measured after 90 mins relative to control; type: functional; details: route intraperitoneal; in short: as §2
# [24] = test system: Mus musculus; assay: Locomotor activity in Swiss Albino mouse assessed as number of crossings in 6 mins at 5 mg/kg, ip administered 30 mins before the test; type: functional; details: route intraperitoneal; in short: as §4
# [25] = test system: Mus musculus; assay: Locomotor activity in Swiss Albino mouse assessed as number of crossings in 6 mins at 20 mg/kg, ip administered 30 mins before the test; type: functional; details: route intraperitoneal; in short: as §4
# [26] = test system: Mus musculus; assay: Decrease in body temperature in Swiss Albino mouse at 2.5 mg/kg, ip administered 30 mins before the test measured after 60 mins relative to control; type: functional; details: route intraperitoneal; in short: as §2
# Chain of 5-hydroxytryptamine receptor 2A (P14842 whole entry): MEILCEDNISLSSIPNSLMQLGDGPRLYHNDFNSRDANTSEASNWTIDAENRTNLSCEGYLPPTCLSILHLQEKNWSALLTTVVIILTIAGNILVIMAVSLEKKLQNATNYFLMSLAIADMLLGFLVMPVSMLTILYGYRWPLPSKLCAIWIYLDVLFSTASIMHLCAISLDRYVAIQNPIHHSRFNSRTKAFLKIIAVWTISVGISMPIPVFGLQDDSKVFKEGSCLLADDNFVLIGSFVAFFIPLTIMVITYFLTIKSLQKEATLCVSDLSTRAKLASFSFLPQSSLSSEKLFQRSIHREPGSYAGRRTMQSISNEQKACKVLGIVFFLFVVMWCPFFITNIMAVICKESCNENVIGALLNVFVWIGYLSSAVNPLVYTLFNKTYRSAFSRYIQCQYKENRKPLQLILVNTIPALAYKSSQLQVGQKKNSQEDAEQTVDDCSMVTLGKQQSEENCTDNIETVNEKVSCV
# Chain of 5-hydroxytryptamine receptor 7 (P32305 whole entry): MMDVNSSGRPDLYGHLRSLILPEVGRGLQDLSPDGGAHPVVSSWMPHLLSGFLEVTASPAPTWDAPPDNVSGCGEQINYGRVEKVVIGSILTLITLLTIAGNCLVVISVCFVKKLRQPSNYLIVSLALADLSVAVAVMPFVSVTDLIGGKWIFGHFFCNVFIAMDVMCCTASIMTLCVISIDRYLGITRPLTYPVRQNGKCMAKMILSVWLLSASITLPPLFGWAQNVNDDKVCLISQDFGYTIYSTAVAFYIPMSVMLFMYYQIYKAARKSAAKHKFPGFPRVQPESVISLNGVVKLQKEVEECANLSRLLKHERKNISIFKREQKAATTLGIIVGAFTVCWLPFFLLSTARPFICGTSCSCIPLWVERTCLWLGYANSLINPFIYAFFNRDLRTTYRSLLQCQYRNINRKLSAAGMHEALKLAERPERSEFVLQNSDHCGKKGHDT
compound,measurement,setting,value
CCOc1nc2c(c(=O)n(C)c(=O)n2C)n1CCCCN1CCN(c2ccccc2OC)CC1.Cl,Activity,[1],178.2 s
same,Ki,[2],253 nM
same,Activity,[3],-1.9 °C
same,Activity,[4],-1.5 °C
same,Activity,[5],-0.3 °C
same,Activity,[6],122.6 s
same,Activity,[7],19.5
same,Activity,[8],5.8
same,Activity,[9],3.8
same,Activity,[10],-1.3 °C
same,Activity,[11],154.4 s
same,Activity,[12],-1.5 °C
same,Ki,[13],11 nM
same,Activity,[14],-2.5 °C
same,Activity,[15],126.9 s
same,Activity,[16],-0.5 °C
same,Activity,[17],56.2
same,Activity,[18],193.4
same,Activity,[19],-0.7 °C
same,Activity,[20],325
same,Activity,[21],4.1
same,Ki,[22],54 nM
same,Activity,[23],-0.9 °C
same,Activity,[24],125.5
same,Activity,[25],11.1
same,Activity,[26],-1 °C
CCCOc1nc2c(c(=O)n(C)c(=O)n2C)n1CCCN1CCc2ccccc2C1,Ki,[2],2610 nM
same,Ki,[13],1010 nM
same,Ki,[22],4400 nM
CCOc1nc2c(c(=O)n(C)c(=O)n2C)n1CCCCN1CCc2ccccc2C1,Ki,[2],1930 nM
same,Ki,[13],430 nM
same,Ki,[22],83 nM
Cn1c(=O)c2c([nH]c(=O)n2CCCN2CCN(c3ccccc3)CC2)n(C)c1=O,Ki,[2],230 nM
same,Ki,[13],4210 nM
same,Ki,[22],13900 nM
Cn1c(=O)c2c([nH]c(=O)n2CCCCN2CCN(c3ccccc3)CC2)n(C)c1=O,Ki,[2],560 nM
same,Ki,[13],1500 nM
same,Ki,[22],1820 nM
Cn1c(=O)c2c([nH]c(=O)n2CCCCN2CCN(c3cccc(Cl)c3)CC2)n(C)c1=O,Ki,[2],60 nM
same,Ki,[13],260 nM
same,Ki,[22],3670 nM
CCOc1nc2c(c(=O)n(C)c(=O)n2C)n1CCCN1CCN(c2cccc(Cl)c2)CC1,Ki,[2],23 nM
same,Ki,[13],190 nM
same,Ki,[22],130 nM
CCCOc1nc2c(c(=O)n(C)c(=O)n2C)n1CCCN1CCN(c2ccccc2OC)CC1,Ki,[2],540 nM
same,Ki,[13],314 nM
same,Ki,[22],328 nM
CCCOc1nc2c(c(=O)n(C)c(=O)n2C)n1CCCN1CCN(c2cccc(Cl)c2)CC1,Ki,[2],25 nM
same,Ki,[13],288 nM
same,Ki,[22],267 nM
CCOc1nc2c(c(=O)n(C)c(=O)n2C)n1CCCCN1CCN(c2ccccc2)CC1,Ki,[2],131 nM
same,Ki,[13],67 nM
same,Ki,[22],197 nM
CCCOc1nc2c(c(=O)n(C)c(=O)n2C)n1CCCCN1CCN(c2ccccc2)CC1,Ki,[2],57 nM
same,Ki,[13],130 nM
same,Ki,[22],680 nM
